According to ChEMBL document CHEMBL3272249, “Esters of N-tert-butylarterenol. Long-acting new bronchodilators with reduced cardiac effects” (J Med Chem, 1976):

Key:
Canis familiaris [1] = test: Bronchodilator activity in dog assessed as time of inhibition of carbachol or histamine-induced bronchoconstriction at 5 mg/kg, iv relative to control; assay type: functional, Canis lupus familiaris
Procedure, shortened: (§1)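 Anesthetized dogs with an airway cannula and a nonbreathing valve. Bronchoconstriction was induced by iv carbachol (2–4 μg/kg) or histamine diphosphate (20–50 μg/kg) and read as change in airway pressure by transducer. Each compound was tested against both agonists in different dogs, and the results were combined and averaged. Effect is % inhibition of control constriction, with at least three dogs per dose. Drugs were dissolved fresh in distilled water, diluted in saline and kept on ice.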

Canis familiaris [2] = test: Bronchodilator activity in dog assessed as degree of inhibition of carbachol or histamine-induced bronchoconstriction at 5 mg/kg, iv relative to control; assay type: functional; conditions: Canis lupus familiaris
Procedure, shortened: (§2)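 Anesthetized dogs, trachea cannulated with a nonbreathing valve. Bronchoconstriction induced by iv carbachol (2–4 μg/kg) or histamine diphosphate (20–50 μg/kg) in separate animals, and airway pressure recorded by transducer. Drug stocks were made fresh in distilled water, diluted in saline and kept on ice. Read-out was percent inhibition of control constriction, averaged over at least three dogs per dose at the higher dose. Carbachol and histamine data were combined.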

Canis familiaris [3] = test: Bronchodilator activity in dog assessed as degree of inhibition of carbachol or histamine-induced bronchoconstriction at 4 to 8 mg/kg, iv relative to control; assay type: functional, Canis lupus familiaris; conditions: dose mg/kg 4-8; procedure, shortened: as §2
Canis familiaris [4] = test: Cardiotoxicity in spontaneously respiring dog assessed as degree of increase in heart rate at 4 to 8 mg/kg, iv relative to control; assay type: toxicity, organism-based, Canis lupus familiaris; parameters: dose 4-8 mg/kg, route intravenous; conditions: in vivo
Procedure, shortened: (§3)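 Anesthetized, spontaneously respiring dogs. Heart rate was taken from a lead II EKG, and blood pressure from the right femoral artery by transducer. The increase in heart rate (beats/min) was scored on a graded scale with more than 4 dogs per dose, and its duration was recorded. Drugs were dissolved fresh in distilled water, diluted in physiological saline and kept on ice.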

Canis familiaris [5] = test: Bronchodilator activity in dog assessed as degree of inhibition of carbachol or histamine-induced bronchoconstriction at 400 to 800 mg/kg, it relative to control; assay type: functional, Canis lupus familiaris; conditions: dose mg/kg 400-800; route endotracheal; procedure, shortened: as §2
Canis familiaris [6] = test: Bronchodilator activity in dog assessed as time of inhibition of carbachol or histamine-induced bronchoconstriction at 400 to 800 mg/kg, it relative to control; assay type: functional, Canis lupus familiaris; conditions: dose mg/kg 400-800; route endotracheal
Procedure, shortened: (§4)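 Dog airway model: anesthetized, cannulated via a nonbreathing valve, with airway pressure changes recorded after iv carbachol (2–4 μg/kg) or histamine diphosphate (20–50 μg/kg) challenge, each agonist in different animals. Compounds were given iv, intraduodenally or intratracheally from fresh aqueous stocks diluted in saline. Duration (h) of inhibition of induced bronchoconstriction was followed, and the two agonist datasets were pooled.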

Canis familiaris [7] = test: Cardiotoxicity in spontaneously respiring dog assessed as time of increase in heart rate at 4 to 8 mg/kg, iv relative to control; assay type: toxicity, organism-based, Canis lupus familiaris; parameters: dose 4-8 mg/kg, route intravenous; conditions: in vivo; procedure, shortened: as §3
Canis familiaris [8] = test: Cardiotoxicity in spontaneously respiring dog assessed as time of increase in heart rate at 200 to 400 mg/kg, id relative to control; assay type: toxicity, organism-based, Canis lupus familiaris; parameters: dose 200-400 mg/kg, route intraduodenal; conditions: in vivo, other; procedure, shortened: as §3
Canis familiaris [9] = test: Bronchodilator activity in dog assessed as time of inhibition of carbachol or histamine-induced bronchoconstriction at 200 to 400 mg/kg, id relative to control; assay type: functional, Canis lupus familiaris; conditions: dose mg/kg 200-400; route intraduodenal; procedure, shortened: as §4
Canis familiaris [10] = test: Bronchodilator activity in dog assessed as degree of inhibition of carbachol or histamine-induced bronchoconstriction at 200 to 400 mg/kg, id relative to control; assay type: functional, Canis lupus familiaris; conditions: dose mg/kg 200-400; route intraduodenal; procedure, shortened: as §2
Canis familiaris [11] = test: Cardiotoxicity in spontaneously respiring dog assessed as degree of increase in heart rate at 200 to 400 mg/kg, id relative to control; assay type: toxicity, organism-based, Canis lupus familiaris; parameters: dose 200-400 mg/kg, route intraduodenal; conditions: in vivo, other; procedure, shortened: as §3
Canis familiaris [12] = test: Bronchodilator activity in dog assessed as time of inhibition of carbachol or histamine-induced bronchoconstriction at 4 to 8 mg/kg, iv relative to control; assay type: functional, Canis lupus familiaris; conditions: dose mg/kg 4-8; procedure, shortened: as §4
Canis familiaris [13] = test: Bronchodilator activity in dog assessed as time of inhibition of carbachol or histamine-induced bronchoconstriction at 5 to 10 mg/kg, iv relative to control; assay type: functional, Canis lupus familiaris; conditions: dose mg/kg 5-10; procedure, shortened: as §1
Canis familiaris [14] = test: Bronchodilator activity in dog assessed as degree of inhibition of carbachol or histamine-induced bronchoconstriction at 5 to 10 mg/kg, iv relative to control; assay type: functional, Canis lupus familiaris; conditions: dose mg/kg 5-10; procedure, shortened: as §2
Canis familiaris [15] = test: Cardiotoxicity in spontaneously respiring dog assessed as degree of increase in heart rate at 100 to 200 mg/kg, iv relative to control; assay type: toxicity, organism-based, Canis lupus familiaris; parameters: dose 100-200 mg/kg, route intravenous; conditions: in vivo; procedure, shortened: as §3
Canis familiaris [16] = test: Bronchodilator activity in dog assessed as time of inhibition of carbachol or histamine-induced bronchoconstriction at 300 to 1200 mg/kg, it relative to control; assay type: functional, Canis lupus familiaris; conditions: dose mg/kg 300-1200; route endotracheal; procedure, shortened: as §4
Canis familiaris [17] = test: Bronchodilator activity in dog assessed as degree of inhibition of carbachol or histamine-induced bronchoconstriction at 100 to 200 mg/kg, iv relative to control; assay type: functional, Canis lupus familiaris; conditions: dose mg/kg 100-200; procedure, shortened: as §2
Canis familiaris [18] = test: Bronchodilator activity in dog assessed as time of inhibition of carbachol or histamine-induced bronchoconstriction at 100 to 200 mg/kg, iv relative to control; assay type: functional, Canis lupus familiaris; conditions: dose mg/kg 100-200; procedure, shortened: as §4
Canis familiaris [19] = test: Bronchodilator activity in dog assessed as degree of inhibition of carbachol or histamine-induced bronchoconstriction at 300 to 1200 mg/kg, it relative to control; assay type: functional, Canis lupus familiaris; conditions: dose mg/kg 300-1200; route endotracheal; procedure, shortened: as §2
Canis familiaris [20] = test: Bronchodilator activity in dog assessed as degree of inhibition of carbachol or histamine-induced bronchoconstriction at 25 to 100 mg/kg, iv relative to control; assay type: functional, Canis lupus familiaris; conditions: dose mg/kg 25-100; procedure, shortened: as §2
Canis familiaris [21] = test: Bronchodilator activity in dog assessed as time of inhibition of carbachol or histamine-induced bronchoconstriction at 25 to 100 mg/kg, iv relative to control; assay type: functional, Canis lupus familiaris; conditions: dose mg/kg 25-100; procedure, shortened: as §4
Canis familiaris [22] = test: Bronchodilator activity in dog assessed as time of inhibition of carbachol or histamine-induced bronchoconstriction at 520 to 1040 mg/kg, it relative to control; assay type: functional, Canis lupus familiaris; conditions: dose mg/kg 520-1040; route endotracheal; procedure, shortened: as §1
Canis familiaris [23] = test: Bronchodilator activity in dog assessed as degree of inhibition of carbachol or histamine-induced bronchoconstriction at 25 to 50 mg/kg, iv relative to control; assay type: functional, Canis lupus familiaris; conditions: dose mg/kg 25-50; procedure, shortened: as §2
Canis familiaris [24] = test: Bronchodilator activity in dog assessed as time of inhibition of carbachol or histamine-induced bronchoconstriction at 25 to 50 mg/kg, iv relative to control; assay type: functional, Canis lupus familiaris; conditions: dose mg/kg 25-50; procedure, shortened: as §4
Canis familiaris [25] = test: Bronchodilator activity in dog assessed as degree of inhibition of carbachol or histamine-induced bronchoconstriction at 520 to 1040 mg/kg, it relative to control; assay type: functional, Canis lupus familiaris; conditions: dose mg/kg 520-1040; route endotracheal; procedure, shortened: as §2

## CC(C)C(=O)Oc1ccc([C@@H](O)CNC(C)(C)C)cc1OC(=O)C(C)C.Cl
Canis familiaris [1]
  Time: <0.5 h
Canis familiaris [2]
  inhibition in vivo at 5 mg/kg: 20%

## CC(C)CC(=O)Oc1ccc([C@@H](O)CNC(C)(C)C)cc1OC(=O)CC(C)C.Cl
Canis familiaris [3]
  inhibition (INH): >70%
Canis familiaris [4]
  Activity: 20 beats/min
Canis familiaris [5]
  inhibition (INH): >70%
Canis familiaris [6]
  Time: <2 h
Canis familiaris [7]
  Time: < 1 h
Canis familiaris [8]
  Time: < 3 h
Canis familiaris [9]
  Time: 3 h
Canis familiaris [10]
  inhibition (INH): 45%
Canis familiaris [11]
  Activity: 40 beats/min
Canis familiaris [12]
  Time: <2 h

## CCC(C)C(=O)Oc1ccc([C@@H](O)CNC(C)(C)C)cc1OC(=O)C(C)CC.Cl (some centres not stated)
Canis familiaris [13]
  Time: <1 h
Canis familiaris [14]
  inhibition (INH): 45%

## CCCC(C)(C)C(=O)Oc1ccc([C@@H](O)CNC(C)(C)C)cc1OC(=O)C(C)(C)CCC.CS(=O)(=O)O
Canis familiaris [13]
  Time: <1 h
Canis familiaris [14]
  inhibition (INH): 45%

## CS(=O)(=O)O.Cc1ccccc1C(=O)Oc1ccc([C@@H](O)CNC(C)(C)C)cc1OC(=O)c1ccccc1C
Canis familiaris [15]
  Activity: 20%
Canis familiaris [16]
  Time: <3 h
Canis familiaris [17]
  inhibition (INH): 20%
Canis familiaris [18]
  Time: <4 h
Canis familiaris [19]
  inhibition (INH): 20%

## COc1ccc(CC(=O)Oc2ccc([C@@H](O)CNC(C)(C)C)cc2OC(=O)Cc2ccc(OC)cc2)cc1.Cl
Canis familiaris [20]
  inhibition (INH): >70%
Canis familiaris [21]
  Time: 2 h

## CS(=O)(=O)O.Cc1ccc(C(=O)Oc2ccc([C@@H](O)CNC(C)(C)C)cc2OC(=O)c2ccccc2)cc1
Canis familiaris [22]
  Time: 2 h
Canis familiaris [23]
  inhibition (INH): >70%
Canis familiaris [24]
  Time: 2 h
Canis familiaris [25]
  inhibition (INH): 45%
